Laboratory results as given in ChEMBL document CHEMBL4007470, “Discovery of a 2'-fluoro-2'-C-methyl C-nucleotide HCV polymerase inhibitor and a phosphoramidate prodrug with favorable properties” (Bioorg Med Chem Lett, 2017).
Converted amounts (≈) assume the structure as drawn.

Experiments:
[1] = tested on: RNA-directed RNA polymerase (Hepacivirus hominis), O39930 [UNDEFINED MUTATION]; test: Inhibition of HCV genotype 1b wild-type NS5B RNA dependent RNA polymerase S282T mutant relative to control; conditions: Hepatitis C virus subtype 1b
[2] = tested on: Hepatitis C virus; test: Antiviral activity against HCV genotype 1b infected in human HuH7 cells by luciferase reporter gene assay; assay type: functional, cell-based, Hepacivirus hominis; conditions: Hepatitis C virus, genotype 1b, Huh-7
In short: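 Luciferase-reporter genotype 1b subgenomic replicon in Huh-7 cells; EC50 is concentration giving 50% inhibition. Values are averages of at least three repeats.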

[3] = Inhibition of HCV genotype 1b wild-type NS5B RNA dependent RNA polymerase; design: species or system Hepatitis C virus subtype 1b
[4] = Hepatic extraction in human liver S9 fractions at 2 uM by LC-MS/MS analysis; assay type: ADME; conditions: liver S9 fractions, read-out: ERH
In short: (§1)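 Compound at 2 μM incubated with S9 fractions at 37 °C for 90 min with NADPH and UDPGA. Quenched with aqueous acetonitrile/methanol containing internal standard and analysed by LC-MS/MS. Half-life from an exponential fit assuming first-order kinetics. Hepatic extraction predicted from half-life using the well-stirred model.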

[5] = Half life in human plasma at 2 uM by LC-MS/MS analysis; assay type: ADME, cell-free
In short: (§2)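 Compound at 2 μM incubated in plasma at 37 °C for up to 4 h. Aliquots quenched with 9 volumes of acetonitrile containing internal standard, then centrifuged. Supernatant analysed by LC-MS/MS.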

[6] = Half life in hamster intestinal S9 fractions at 2 uM by LC-MS/MS analysis; assay type: ADME, Intestine; conditions: cricetinae, intestinal S9 fractions
[7] = Hepatic extraction in hamster liver S9 fractions at 2 uM by LC-MS/MS analysis; assay type: ADME; conditions: cricetinae, liver S9 fractions; read-out: ERH; in short: as §1
[8] = tested on: Hepatitis C virus; test: Antiviral activity against HCV genotype 4a infected in human HuH7 cells by luciferase reporter gene assay; assay type: functional, cell-based, Hepacivirus hominis; conditions: Hepatitis C virus, genotype 4a, Huh-7
[9] = Half life in human intestinal S9 fractions at 2 uM by LC-MS/MS analysis; assay type: ADME, Intestine; in short: as §1
[10] = tested on: Hepatitis C virus; test: Antiviral activity against HCV genotype 1a infected in human HuH7 cells by luciferase reporter gene assay; assay type: functional, cell-based, Hepacivirus hominis, subtype 1a; conditions: Hepatitis C virus, subtype 1a, Huh-7
[11] = Half life in hamster plasma at 2 uM by LC-MS/MS analysis; assay type: ADME, cell-free; conditions: cricetinae; in short: as §2
[12] = Permeability of the compound from basolateral to apical side in human Caco2 cells at 10 uM; assay type: ADME, cell-based, Caco-2; conditions: Caco-2, read-out: permeability
In short: (§3)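 Caco-2 permeability at 10 μM compound, measured in apical-to-basolateral and basolateral-to-apical directions.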

[13] = Prodrug activation in Syrian golden hamster liver assessed as triphosphate metabolite formation at 5 mg equivalents/kg, po after 1 hr by LC-MS/MS analysis; assay type: ADME, organism-based, Mesocricetus auratus; conditions: in vivo
In short: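 Golden Syrian hamsters (groups of 12) dosed orally at 5 mg-eq/kg in EtOH/PEG400/water buffered with 50 mM pH 4 citrate. Livers harvested under isoflurane at 1 h and extracted in cold KOH/EDTA/70% MeOH with Cl-ATP. Triphosphate measured by LC/MS/MS, with endogenous ATP checked for sample stability.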

[14] = tested on: Plasma; test: Stability in rat plasma at 2 uM up to 4 hrs by LC-MS/MS analysis; assay type: ADME, cell-free; in short: as §2
[15] = Permeability of the compound from apical to basolateral side in human Caco2 cells at 10 uM; assay type: ADME, cell-based, Caco-2; conditions: Caco-2, read-out: permeability; in short: as §3
[16] = Fraction absorbed in Beagle dog at 5 mg/kg, po; assay type: ADME, organism-based, Canis lupus familiaris; conditions: in vivo, read-out: Fabs
In short: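 Male beagle dogs dosed orally at 5 mg/kg. Fraction absorbed determined by portal vein sampling.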

[17] = Solubility of the compound in pH 7.4 solution; assay type: physicochemical
In short: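 Solubility measured at pH 7.4 using amorphous material.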

[18] = Inhibition of human DNA polymerase-alpha
[19] = Inhibition of human RNA polymerase-2
[20] = Prodrug activation in human HuH7 cells infected with HCV genotype 1b assessed as ((2R,3R,4R,5S)-5-(4-aminopyrrolo[1,2-f][1,2,4]triazin-7-yl)-4-fluoro-3-hydroxy-4-methyltetrahydrofuran-2-yl)methyl tetrahydrogen diphosphate level at 10 uM after 2 to 24 hrs by LC-MS/MS analysis; assay type: cell-based; conditions: huh-7, 10 µM
[21] = Prodrug activation in human HuH7 cells infected with HCV genotype 1b assessed as ((2R,3R,4R,5S)-5-(4-aminopyrrolo[1,2-f][1,2,4]triazin-7-yl)-4-fluoro-3-hydroxy-4-methyltetrahydrofuran-2-yl)methyl tetrahydrogen monophosphate level at 10 uM after 2 to 24 hrs by LC-MS/MS analysis; assay type: cell-based; conditions: huh-7, 10 µM
[22] = Prodrug activation in human HuH7 cells infected with HCV genotype 1b assessed as ((2R,3R,4R,5S)-5-(4-aminopyrrolo[1,2-f][1,2,4]triazin-7-yl)-4-fluoro-3-hydroxy-4-methyltetrahydrofuran-2-yl)methyl tetrahydrogen triphosphate level per million cells at 10 uM after 2 to 24 hrs by LC-MS/MS analysis; assay type: cell-based; conditions: huh-7, 10 µM
In short: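 HCV genotype 1b replicon Huh-7 cells (DMEM with glutaMAX, 10% heat-inactivated FBS, penicillin-streptomycin, G418) grown to confluency (0.88×10^6 cells/well), exposed continuously to prodrug at 10 μM for up to 24 h; washed in ice-cold saline, extracted into 70% methanol overnight, dried, resuspended in 1 mM ammonium phosphate pH 8.5; triphosphate quantified by LC-MS/MS; LLOQ 0.137 pmol/million cells; duplicate wells, single experiment.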

SMILES | EC50 [2] [nM] | hepatic extraction ratio at 2 µM [4] | half-life at 2 µM [5] [h] | half-life at 2 µM [6] [h] | hepatic extraction ratio at 2 µM [7] | EC50 [8] [nM] | half-life at 2 µM [9] [h] | EC50 [10] [nM] | half-life at 2 µM [11] [h] | also measured
C[C@@]1(O)[C@H](O)[C@@H](COP(=O)(O)OP(=O)(O)OP(=O)(O)O)O[C@H]1c1ccc2c(N)ncnn12 | > 89000 | – | – | – | – | – | – | – | – | fold change (FC) [1]: > 30; IC50 [3]: 290 nM
CCOC(=O)C1(NP(=O)(OC[C@H]2O[C@@H](c3cnc4c(N)ncnn34)[C@](C)(F)[C@@H]2O)Oc2ccccc2)CCC1 (some centres undefined) | 660 | 0.88 | 11.1 | 1.17 | 0.91 | 140 | 2.92 | 330 | 7 | –
CCOC(=O)[C@@H](C)NP(=O)(OC[C@H]1O[C@@H](c2cnc3c(N)ncnn23)[C@](C)(F)[C@@H]1O)Oc1ccccc1 (some centres undefined) | 26400 | 0.28 | 11.4 | 3.2 | 0.84 | 5700 | > 13.2 | 14700 | 5.27 | –
CC(C)OC(=O)[C@H](C)N[P@@](=O)(O)OC[C@H]1O[C@@](C#N)(c2ccc3c(N)ncnn23)[C@](C)(O)[C@@H]1O | – | – | – | – | – | – | – | – | – | Papp B→A at 10 µM [12]: 8.9 ×10⁻⁶ cm/s; liver triphosphate concentration [13]: 0.53 µM; Stability [14]: Unstable; Papp A→B at 10 µM [15]: 0.2 ×10⁻⁶ cm/s; Fa [16]: 10%; solubility [17]: 306 µg/mL (≈ 614 µM)
C[C@@]1(CO)[C@H](O)CC[C@@]2(C)[C@H]1CC[C@H]1C[C@@H]3C[C@@]12CC[C@]3(O)CO [APHIDICOLIN] | – | – | – | – | – | – | – | – | – | IC50 [18]: 7300 nM
CC[C@H](C)[C@@H]1NC(=O)CNC(=O)[C@@H]2Cc3c([nH]c4cc(O)ccc34)[S+]([O-])C[C@@H](NC(=O)CNC1=O)C(=O)N[C@@H](CC(N)=O)C(=O)N1C[C@H](O)C[C@H]1C(=O)NC([C@@H](C)[C@@H](O)CO)C(=O)N2 (some centres undefined) | – | – | – | – | – | – | – | – | – | IC50 [19]: 2.4 nM
CC(C)OC(=O)C(C)(C)NP(=O)(OC[C@H]1O[C@@H](c2ccc3c(N)ncnn23)[C@](C)(F)[C@@H]1O)Oc1ccccc1 (some centres undefined) | 41800 | 0.65 | 2.58 | 1.77 | 0.86 | 1100 | > 13.2 | 5000 | 2.07 | Papp B→A at 10 µM [12]: 17.6 ×10⁻⁶ cm/s; liver triphosphate concentration [13]: 1.29 µM; Stability [14]: Unstable; Papp A→B at 10 µM [15]: 4.2 ×10⁻⁶ cm/s; solubility [17]: 657 µg/mL (≈ 1160 µM)
CC(C)OC(=O)[C@H](C)N[P@](=O)(OC[C@H]1O[C@@H](c2cnc3c(N)ncnn23)[C@](C)(F)[C@@H]1O)Oc1ccccc1 | 670 | 0.65 | > 13.2 | 0.183 | 0.97 | 110 | 9.83 | 510 | > 13.2 | Papp B→A at 10 µM [12]: 16.6 ×10⁻⁶ cm/s; liver triphosphate concentration [13]: 0.34 µM; Stability [14]: Unstable; Papp A→B at 10 µM [15]: 0.94 ×10⁻⁶ cm/s; solubility [17]: 642 µg/mL (≈ 1160 µM)
CC(C)OC(=O)[C@@H](C)NP(=O)(OC[C@H]1O[C@@H](c2cnc3c(N)ncnn23)[C@](C)(F)[C@@H]1O)Oc1ccccc1 (some centres undefined) | > 88000 | 0.17 | 6.33 | 6.92 | 0.85 | 58100 | > 13.2 | > 88000 | 11.2 | –
CCOC(=O)C(C)(C)NP(=O)(OC[C@H]1O[C@@H](c2cnc3c(N)ncnn23)[C@](C)(F)[C@@H]1O)Oc1ccccc1 (some centres undefined) | 800 | 0.62 | 7.68 | 1.67 | 0.83 | 150 | 2.15 | 590 | 8.3 | –
CCOC(=O)[C@H](C)NP(=O)(OC[C@H]1O[C@@H](c2ccc3c(N)ncnn23)[C@](C)(F)[C@@H]1O)Oc1ccccc1 (some centres undefined) | > 89000 | – | – | – | – | – | – | – | – | Drug metabolism [20]: Metabolite_Notdetected; Drug metabolism [21]: Metabolite_Detected; Drug metabolism [22]: < 0.137 pmol
